Test results from ChEMBL document CHEMBL1255372 (2008).
Values after ≈ are worked out from the molar mass of the structure shown.

test system: Klebsiella pneumoniae; assay: Antibacterial activity against Klebsiella pneumoniae isolate VA367 with blaKPC-3, qnrB19, blaTEM-1, blaSHV-11, blaSHV-12, aac(6')-1b genes by CLSI method; assay type: functional

Row | Compound | MIC
1 | NCC[C@H](O)C(=O)N[C@@H]1C[C@H](N)[C@@H](O[C@H]2O[C@H](CN)[C@@H](O)[C@H](O)[C@H]2O)[C@H](O)[C@H]1O[C@H]1O[C@H](CO)[C@@H](O)[C@H](N)[C@H]1O [AMIKACIN] | ≥ 64 µg/mL
2 | CO/N=C(\C(=O)N[C@@H]1C(=O)N2C(C(=O)O)=C(CSc3nc(=O)c(O)nn3C)CS[C@H]12)c1csc(N)n1 [CEFTRIAXONE] | ≥ 64 µg/mL
3 | O=C1CN(/N=C/c2ccc([N+](=O)[O-])o2)C(=O)N1 [NITROFURANTOIN] | ≥ 512 µg/mL
4 | CCN1CCN(C(=O)N[C@@H](C(=O)N[C@@H]2C(=O)N3[C@@H]2SC(C)(C)[C@@H]3C(=O)O)c2ccccc2)C(=O)C1=O [PIPERACILLIN] | ≥ 128 µg/mL

test system: Klebsiella pneumoniae; assay: Antibacterial activity against Klebsiella pneumoniae isolate VA367 with blaKPC-3, qnrB19, blaTEM-1, blaSHV-11, blaSHV-12, aac(6')-1b genes by Etest method; assay type: functional

Row | Compound | MIC
5 | C[C@@H](O)[C@H]1C(=O)N2C(C(=O)O)=C(S[C@@H]3CN[C@H](C(=O)Nc4cccc(C(=O)O)c4)C3)[C@H](C)[C@H]12 | 16 µg/mL (≈ 33.6 µM)
6 | O=C(O)c1cn(C2CC2)c2cc(N3CCNCC3)c(F)cc2c1=O [CIPROFLOXACIN] | ≥ 32 µg/mL

test system: Escherichia coli; assay: Antibacterial activity against Escherichia coli J53 transconjugated with Klebsiella pneumoniae isolate VA367 containing blaKPC-3, qnrB19, blaTEM-1, blaSHV-11, aac(6')-1b genes by CLSI method; assay type: functional

Row | Compound | MIC
7 | NCC[C@H](O)C(=O)N[C@@H]1C[C@H](N)[C@@H](O[C@H]2O[C@H](CN)[C@@H](O)[C@H](O)[C@H]2O)[C@H](O)[C@H]1O[C@H]1O[C@H](CO)[C@@H](O)[C@H](N)[C@H]1O [AMIKACIN] | 16 µg/mL (≈ 27.3 µM)
8 | CO/N=C(\C(=O)N[C@@H]1C(=O)N2C(C(=O)O)=C(CSc3nc(=O)c(O)nn3C)CS[C@H]12)c1csc(N)n1 [CEFTRIAXONE] | 8 µg/mL (≈ 14.4 µM)
9 | O=C1CN(/N=C/c2ccc([N+](=O)[O-])o2)C(=O)N1 [NITROFURANTOIN] | ≤ 16 µg/mL
10 | CCN1CCN(C(=O)N[C@@H](C(=O)N[C@@H]2C(=O)N3[C@@H]2SC(C)(C)[C@@H]3C(=O)O)c2ccccc2)C(=O)C1=O [PIPERACILLIN] | ≥ 128 µg/mL

test system: Escherichia coli; assay: Antibacterial activity against Escherichia coli J53 transconjugated with Klebsiella pneumoniae isolate VA367 containing blaKPC-3, qnrB19, blaTEM-1, blaSHV-11, aac(6')-1b genes by Etest method; assay type: functional
How it was run: (§1)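 Test strains were E. coli J53 (rifampin-resistant recipient) transconjugants obtained by conjugation with the K. pneumoniae donor isolate. After overnight incubation, the donor–recipient mixture was plated on MacConkey agar containing ceftazidime (10 mg/liter) plus rifampin (100 mg/liter) to select transconjugants. Etest conditions are not described.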

Row | Compound | MIC
11 | C[C@@H](O)[C@H]1C(=O)N2C(C(=O)O)=C(S[C@@H]3CN[C@H](C(=O)Nc4cccc(C(=O)O)c4)C3)[C@H](C)[C@H]12 | 2 µg/mL (≈ 4.21 µM)
12 | COLISTIN | 0.38 µg/mL
13 | CN(C)c1cc(NC(=O)CNC(C)(C)C)c(O)c2c1C[C@H]1C[C@H]3[C@H](N(C)C)C(O)=C(C(N)=O)C(=O)[C@@]3(O)C(O)=C1C2=O [TIGECYCLINE] | 0.5 µg/mL (≈ 0.854 µM)

test system: Klebsiella pneumoniae; assay: Antibacterial activity against Klebsiella pneumoniae isolate VA375 with blaKPC-3, qnrA1, blaTEM-1, blaSHV-11 genes by CLSI method; assay type: functional

Row | Compound | MIC
14 | NCC[C@H](O)C(=O)N[C@@H]1C[C@H](N)[C@@H](O[C@H]2O[C@H](CN)[C@@H](O)[C@H](O)[C@H]2O)[C@H](O)[C@H]1O[C@H]1O[C@H](CO)[C@@H](O)[C@H](N)[C@H]1O [AMIKACIN] | ≤ 2 µg/mL
15 | CO/N=C(\C(=O)N[C@@H]1C(=O)N2C(C(=O)O)=C(CSc3nc(=O)c(O)nn3C)CS[C@H]12)c1csc(N)n1 [CEFTRIAXONE] | 32 µg/mL (≈ 57.7 µM)
16 | O=C1CN(/N=C/c2ccc([N+](=O)[O-])o2)C(=O)N1 [NITROFURANTOIN] | 64 µg/mL (≈ 269 µM)
17 | CCN1CCN(C(=O)N[C@@H](C(=O)N[C@@H]2C(=O)N3[C@@H]2SC(C)(C)[C@@H]3C(=O)O)c2ccccc2)C(=O)C1=O [PIPERACILLIN] | ≥ 128 µg/mL

test system: Klebsiella pneumoniae; assay: Antibacterial activity against Klebsiella pneumoniae isolate VA375 with blaKPC-3, qnrA1, blaTEM-1, blaSHV-11 genes by Etest method; assay type: functional

Row | Compound | MIC
18 | C[C@@H](O)[C@H]1C(=O)N2C(C(=O)O)=C(S[C@@H]3CN[C@H](C(=O)Nc4cccc(C(=O)O)c4)C3)[C@H](C)[C@H]12 | 8 µg/mL (≈ 16.8 µM)
19 | COLISTIN | 1 µg/mL
20 | O=C(O)c1cn(C2CC2)c2cc(N3CCNCC3)c(F)cc2c1=O [CIPROFLOXACIN] | 0.75 µg/mL (≈ 2.26 µM)
21 | CN(C)c1cc(NC(=O)CNC(C)(C)C)c(O)c2c1C[C@H]1C[C@H]3[C@H](N(C)C)C(O)=C(C(N)=O)C(=O)[C@@]3(O)C(O)=C1C2=O [TIGECYCLINE] | 1.5 µg/mL (≈ 2.56 µM)

test system: Escherichia coli; assay: Antibacterial activity against Escherichia coli J53 transconjugated with Klebsiella pneumoniae isolate VA375 containing qnrA1, blaTEM-1, blaSHV-11genes by CLSI method; assay type: functional

Row | Compound | MIC
22 | NCC[C@H](O)C(=O)N[C@@H]1C[C@H](N)[C@@H](O[C@H]2O[C@H](CN)[C@@H](O)[C@H](O)[C@H]2O)[C@H](O)[C@H]1O[C@H]1O[C@H](CO)[C@@H](O)[C@H](N)[C@H]1O [AMIKACIN] | ≤ 2 µg/mL
23 | CO/N=C(\C(=O)N[C@@H]1C(=O)N2C(C(=O)O)=C(CSc3nc(=O)c(O)nn3C)CS[C@H]12)c1csc(N)n1 [CEFTRIAXONE] | 8 µg/mL (≈ 14.4 µM)
24 | O=C1CN(/N=C/c2ccc([N+](=O)[O-])o2)C(=O)N1 [NITROFURANTOIN] | ≤ 16 µg/mL
25 | CCN1CCN(C(=O)N[C@@H](C(=O)N[C@@H]2C(=O)N3[C@@H]2SC(C)(C)[C@@H]3C(=O)O)c2ccccc2)C(=O)C1=O [PIPERACILLIN] | ≥ 128 µg/mL

test system: Escherichia coli; assay: Antibacterial activity against Escherichia coli J53 transconjugated with Klebsiella pneumoniae isolate VA375 containing qnrA1, blaTEM-1, blaSHV-11genes by Etest method; assay type: functional; how it was run: as §1

Row | Compound | MIC
26 | C[C@@H](O)[C@H]1C(=O)N2C(C(=O)O)=C(S[C@@H]3CN[C@H](C(=O)Nc4cccc(C(=O)O)c4)C3)[C@H](C)[C@H]12 | 0.125 µg/mL (≈ 0.263 µM)
27 | COLISTIN | 0.38 µg/mL
28 | CN(C)c1cc(NC(=O)CNC(C)(C)C)c(O)c2c1C[C@H]1C[C@H]3[C@H](N(C)C)C(O)=C(C(N)=O)C(=O)[C@@]3(O)C(O)=C1C2=O [TIGECYCLINE] | 0.5 µg/mL (≈ 0.854 µM)

test system: Escherichia coli; assay: Antibacterial activity against Escherichia coli J53 by CLSI method; assay type: functional

Row | Compound | MIC
29 | NCC[C@H](O)C(=O)N[C@@H]1C[C@H](N)[C@@H](O[C@H]2O[C@H](CN)[C@@H](O)[C@H](O)[C@H]2O)[C@H](O)[C@H]1O[C@H]1O[C@H](CO)[C@@H](O)[C@H](N)[C@H]1O [AMIKACIN] | ≤ 2 µg/mL
30 | CO/N=C(\C(=O)N[C@@H]1C(=O)N2C(C(=O)O)=C(CSc3nc(=O)c(O)nn3C)CS[C@H]12)c1csc(N)n1 [CEFTRIAXONE] | ≤ 1 µg/mL
31 | O=C1CN(/N=C/c2ccc([N+](=O)[O-])o2)C(=O)N1 [NITROFURANTOIN] | ≤ 16 µg/mL
32 | CCN1CCN(C(=O)N[C@@H](C(=O)N[C@@H]2C(=O)N3[C@@H]2SC(C)(C)[C@@H]3C(=O)O)c2ccccc2)C(=O)C1=O [PIPERACILLIN] | ≤ 4 µg/mL

test system: Escherichia coli; assay: Antibacterial activity against Escherichia coli J53 by Etest method; assay type: functional

Row | Compound | MIC
33 | C[C@@H](O)[C@H]1C(=O)N2C(C(=O)O)=C(S[C@@H]3CN[C@H](C(=O)Nc4cccc(C(=O)O)c4)C3)[C@H](C)[C@H]12 | 0.023 µg/mL (≈ 0.0484 µM)
34 | COLISTIN | 0.38 µg/mL
35 | CN(C)c1cc(NC(=O)CNC(C)(C)C)c(O)c2c1C[C@H]1C[C@H]3[C@H](N(C)C)C(O)=C(C(N)=O)C(=O)[C@@]3(O)C(O)=C1C2=O [TIGECYCLINE] | 0.5 µg/mL (≈ 0.854 µM)
